Measured values published in publication PMC5891368 (European journal of medicinal chemistry, 2018).
“Also recorded” adds a separate entry of the source.

How the values were obtained:
[1] = tested on: xylene-induced ear edema; settings: mouse, in vivo; cited from earlier work
[2] = tested on: MDA-MB-231 cells; test: Matrigel invasion assay induced by CXCR4/CXCL12; format: cell-based; settings: Homo sapiens, MDA-MB-231, 22 h, read-out: inhibition of Matrigel invasion
Outline: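 MDA-MB-231 cells were pre-treated with test compound at 100 nM and then seeded in the top chamber of a Matrigel invasion chamber in serum-free medium. CXCL12α at 200 ng/mL in the bottom chamber served as chemoattractant. After 22 h in a humidified incubator, non-invading cells were swabbed off. Invading cells were methanol-fixed, stained with H&E and counted to give percent invasion.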

[3] = tested on: SKBR3 cells; test: cytotoxicity, cell viability; format: cell-based; settings: SKBR3 (CXCR4-positive); MTT; 72 h
Outline: (§1)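 Cells were seeded at 3000 per well in 96-well plates and grown 24 h at 37 °C in a CO2 incubator. They were then exposed at 37 °C to test compound or vehicle control. CellTiter 96AQ (MTT-type) reagent was added for a further 2 h, and absorbance was read at 490 nm.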

[4] = tested on: phosphorylation of Akt; test: Western blot, CXCL12 induced phosphorylation of Akt; format: cell-based; settings: dose-dependent
Outline: (§2)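 Rabbit monoclonal primaries (1:500, overnight, 4 °C) were phospho-Akt Ser473 with pan-Akt for Akt, and phospho-p44/42 MAPK Thr202/Tyr204 with total p44/42 for p44/42. Detection used HRP goat anti-rabbit (1:10000, 1 h) and enhanced chemiluminescence.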

[5] = tested on: xylene-induced ear edema; test: xylene-induced ear edema model; format: in vivo, mouse; settings: after treatment with compound
[6] = tested on: MCF-10A cells; test: cytotoxicity, cell viability; format: cell-based; settings: up to 10 μM, MTT
[7] = tested on: MDA-MB-231 cells; test: cytotoxicity, cell viability; format: cell-based, human; settings: MDA-MB-231 (CXCR4-positive); up to 10 μM; MTT
Outline: as §1

[8] = tested on: AC1-ExR cells; test: cytotoxicity, cell viability; format: cell-based; settings: AC1-ExR (CXCR4-positive); MTT; 72 h
Outline: as §1

[9] = tested on: 184A1N4 cells; test: cytotoxicity, cell viability; format: cell-based; settings: 184A1N4 (CXCR4-negative); MTT; 72 h
Outline: as §1

[10] = tested on: MCF-7 cells; test: cytotoxicity, cell viability; format: cell-based; settings: MCF-7 (CXCR4-positive); MTT; 72 h
Outline: as §1

[11] = tested on: phosphorylation of p44/42; test: Western blot, CXCL12 induced phosphorylation of p44/42; format: cell-based
Outline: as §2

Structure (SMILES)	toxicity in this animal model [1]	inhibition at 0.1 µM [2]	antiproliferative activity / cytotoxicity [3]	active concentration for inhibition of Akt phosphorylation [4]	number of inflammatory cells in inflammatory tissues (histological analysis) [5]	swollen volume and thickness of the mouse ear (histological analysis) [5]	antiproliferative activity / cytotoxicity [6]	antiproliferative activity / cytotoxicity [7]	antiproliferative activity / cytotoxicity [8]	antiproliferative activity / cytotoxicity [9]	antiproliferative activity / cytotoxicity [10]	concentration suppressing phosphorylation of p44 [11]
c1cc(CN2CCCNCCNCCCNCC2)ccc1CN1CCCNCCNCCCNCC1 [AMD3100]	serious toxicity	55%										
O=C(NCc1ccc(CNS(=O)(=O)c2ccccc2)cc1)c1ccc(CNc2ncccn2)cc1 [Compound 7a, N-(4-(phenylsulfonamidomethyl)benzyl)-4-((pyrimidin-2-ylamino)methyl)benzamide]			no statistically significant differences	1 nM	significantly decreased	significantly reduced	did not inhibit the proliferation	did not inhibit the proliferation; also recorded: no statistically significant differences	no statistically significant differences	no statistically significant differences	no statistically significant differences	0.1 nM
